“And” between values parts separate entries of the source, which are not always exact repeats. Identical values can stand only once. The source made the active and inactive calls.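 The calls were made as follows: active = compounds lowering cell viability with a fitted IC50 within ten times their top tested dose; inconclusive = flat viability loss of 30 to 70 percent, or poor fit; inactive = the rest.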 A value given as a limit tells only on which side of the number the result lay.

The values that follow come from PubChem BioAssay AID493249 (Broad Institute, 2011).

The first assay concerns U2OS HRE-luc cells, viability toxicity counter-screen, CellTiter-Glo. The assay can be described thus: toxicity in U2OS HRE-luc reporter cells, dose response, cytotoxicity control for HIF pathway activator project, cell-based, dry powder, set 7 (AID 493249).
Conditions: not given
A digest of the protocol:
(§1)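 Material: U2OS HRE-luciferase reporter cells; quantity: 6,000 cells/well; evaluation: compound toxicity as loss of cell viability; medium: phenol red-free DMEM, 10% FBS, no hygromycin; detection: CellTiter-Glo luminescence; schedule: 24 h cell attachment, then 24 h compound exposure, 37 °C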
By IC50 is commonly meant the concentration that inhibits the measured activity by half. Turning to `c1ccc(-c2nnc(-c3ccccn3)nc2NCc2ccccn2)cc1`, the IC50 was > 38 µM (inactive). For the compound `Cn1c(-c2ccccc2)cnc1Nc1nc(-c2ccccn2)nnc1-c1ccccc1`, the IC50 was 34.8 µM.

Regarding `O=C(c1cc(-c2ccccc2)on1)N1CCN(c2ccncc2)CC1`, the IC50 is > 38 µM (inactive). For the compound `CC1CN(Cc2ccc(O)c3ncccc23)CC(C)O1` (centres undefined), the IC50 is > 38 µM (inactive). Take `c1ccc(-c2nnc(-c3ccccn3)nc2N2CCN(c3ccncc3)CC2)cc1`: the IC50 was > 38 µM (inactive). As to `O=C(NCCN1CCCCC1)c1cc(-c2ccccc2)on1`, the IC50 is > 38 µM (inactive). `c1ccc(-c2nnc(-c3ccccn3)nc2Nc2nc3ccccc3s2)cc1`: the IC50 is > 38 µM (inactive). `Oc1ccc(CN2CCC3CCCCC3C2)c2cccnc12` (centres undefined): the IC50 was > 38 µM (inactive). As to `c1ccc(-c2csc(Nc3nc(-c4ccccn4)nnc3-c3ccccc3)n2)cc1`, the IC50 is > 38 µM (inactive). `c1ccc(-c2nnc(-c3ccccn3)nc2N2CCC(N3CCOCC3)CC2)cc1`: the IC50 was > 38 µM (inactive).

With `c1ccc(-c2nnc(Nc3nc(-c4ccccn4)nnc3-c3ccccc3)s2)cc1`, the IC50 was > 38 µM (inactive).

Tested on in the next assay: not listed separately
The description is as above. Particulars: U2OS HRE-luc cells, viability toxicity counter-screen, CellTiter-Glo; at 38 µM (top of the series). A digest of the protocol: as §1
On the technique in general: A counterscreen serves to expose hits that act by an unwanted route or on another target.
As to `c1ccc(-c2nnc(-c3ccccn3)nc2NCCN2CCOCC2)cc1`, the activity change, negative = toxicity is -9.28% (inactive). For the compound `c1ccc(-c2cnc(Nc3nc(-c4ccccn4)nnc3-c3ccccc3)s2)cc1`, the activity change, negative = toxicity was 1.53% (inactive).

Regarding `O=C(Nc1nnc(-c2ccccc2)s1)c1cc(-c2ccccc2)on1`, the activity change, negative = toxicity was -7.07% (inactive).

`OCC1CCN(c2nc(-c3ccccn3)nnc2-c2ccccc2)CC1`: the activity change, negative = toxicity was -13.9% (inactive).

Consider `OCCCNc1nc(-c2ccccn2)nnc1-c1ccccc1`, for which the activity change, negative = toxicity was 4.98% (inactive).

Turning to `CN(C)CCNC(=O)c1cc(-c2ccccc2)on1`, the activity change, negative = toxicity is 14.4% (inactive).

As for `CC(C)(C)CCNC(=O)c1cc(-c2ccccc2)on1`, the activity change, negative = toxicity is -7.02% (inactive). For the compound `Cn1c(NC(=O)c2cc(-c3ccccc3)on2)nc2ccccc21`, the activity change, negative = toxicity was -0.865% (inactive). With `O=C(c1cc(-c2ccccc2)on1)N1CCC(CO)CC1`, the activity change, negative = toxicity was 1.17% (inactive). The same measure, in the same setting: as for `O=C(NCCCCO)c1cc(-c2ccccc2)on1`, the figure is -16.3% (inactive); as for `c1ccc(-c2nnc(-c3ccccn3)nc2NCC2CCCCC2)cc1`, -26% (inactive); as for `O=C(NCCN1CCOCC1)c1cc(-c2ccccc2)on1`, -16.1% (inactive). `Cc1cccc(Nc2nc(-c3ccccn3)nnc2-c2ccccc2)n1`: the activity change, negative = toxicity was -12.6% (inactive). On to `O=C(NC1CCc2ccccc2C1)c1cc(-c2ccccc2)on1` (centres undefined), for which the activity change, negative = toxicity is -10.6% (inactive).

On to `O=C(NCCCN1CCOCC1)c1cc(-c2ccccc2)on1`, for which the activity change, negative = toxicity was 0.736% (inactive). Consider `O=C(Nc1nc(-c2ccccc2)cs1)c1cc(-c2ccccc2)on1`, for which the activity change, negative = toxicity is 13.9% (inactive). Consider `O=C(NCCCO)c1cc(-c2ccccc2)on1`, for which the activity change, negative = toxicity was -3.27% (inactive).

On to `CN1CCN(c2nc(-c3ccccn3)nnc2-c2ccccc2)CC1`, for which the activity change, negative = toxicity is -13.4% (inactive).

Take `O=C(c1cc(-c2ccccc2)on1)N1CCc2cccnc21`: the activity change, negative = toxicity is -7.75% (inactive). `c1ccc(-c2nnc(-c3ccccn3)nc2NCCc2ccccn2)cc1`: the activity change, negative = toxicity was 4.22% (inactive). In the case of `C[C@@H](Nc1nc(-c2ccccn2)nnc1-c1ccccc1)c1ccccc1`, the activity change, negative = toxicity is -13.6% (inactive). `Oc1ccc(CNC2Cc3ccccc3C2)c2cccnc12`: the activity change, negative = toxicity was 0.726% (inactive).

On to `c1ccc(-c2nnc(-c3ccccn3)nc2NCC2CCOCC2)cc1`, for which the activity change, negative = toxicity was 20.8% (inactive). With `c1ccc(CCNc2nc(-c3ccccn3)nnc2-c2ccccc2)cc1`, the activity change, negative = toxicity was -5.99% (inactive). `Clc1cccc(CNc2nc(-c3ccccn3)nnc2-c2ccccc2)c1`: the activity change, negative = toxicity was 2.17% (inactive). For the compound `O=C(Nc1cnc2ccccc2c1)c1cc(-c2ccccc2)on1`, the activity change, negative = toxicity was 0.164% (inactive). `O=C(Nc1ncc2ccccc2n1)c1cc(-c2ccccc2)on1`: the activity change, negative = toxicity is -4.1% (inactive).

Take `Cc1ccccc1CNc1nc(-c2ccccn2)nnc1-c1ccccc1`: the activity change, negative = toxicity is -17.6% (inactive). As for `O=C(Nc1ccc2ccccc2n1)c1cc(-c2ccccc2)on1`, the activity change, negative = toxicity is 9.02% (inactive).

For the compound `C=CCNc1nc(-c2ccccn2)nnc1-c1ccccc1`, the activity change, negative = toxicity was 3.09% (inactive).

As for `Oc1ccc(CN2CCc3ccccc3C2)c2cccnc12`, the activity change, negative = toxicity was -16.2% (inactive). The same measure, in the same setting: as for `c1ccc(-c2nnc(-c3ccccn3)nc2NCc2cccnc2)cc1`, the figure is 40.2% (inactive); as for `O=C(c1cc(-c2ccccc2)on1)N1CCC(N2CCCC2)CC1`, -8.3% (inactive). For the compound `c1ccc(-c2nnc(-c3ccccn3)nc2N2CCC(C3CCCCC3)C2)cc1` (centres undefined), the activity change, negative = toxicity was 14.5% (inactive). As to `Cc1cccc(CNc2nc(-c3ccccn3)nnc2-c2ccccc2)c1`, the activity change, negative = toxicity is -16.7% (inactive). For `Oc1ccc(CNC2CCc3ccccc32)c2cccnc12` (centres undefined), the activity change, negative = toxicity is -17.9% (inactive). Regarding `CN(C)c1nc(-c2ccccn2)nnc1-c1ccccc1`, the activity change, negative = toxicity was 2.11% (inactive). `c1ccc(-c2cccc(CNc3nc(-c4ccccn4)nnc3-c3ccccc3)c2)cc1`: the activity change, negative = toxicity was -2.36% (inactive).

Take `COc1cccc(CNc2nc(-c3ccccn3)nnc2-c2ccccc2)c1`: the activity change, negative = toxicity is -14.9% (inactive). As to `c1ccc(-c2nnc(-c3ccccn3)nc2NCCCN2CCOCC2)cc1`, the activity change, negative = toxicity was 11% (inactive). Still for that read-out and setting: as for `CN1CCN(C(=O)c2cc(-c3ccccc3)on2)CC1`, the figure is 3.42% (inactive); as for `O=C(Nc1nc2ccccc2s1)c1cc(-c2ccccc2)on1`, -1.46% (inactive). Turning to `COc1ccccc1N1CCN(Cc2ccc(O)c3ncccc23)CC1`, the activity change, negative = toxicity is -18.6% (inactive). As for `O=C(NC1Cc2ccccc2C1)c1cc(-c2ccccc2)on1`, the activity change, negative = toxicity was -13.3% (inactive). Take `O=C(NCC1CCCCC1)c1cc(-c2ccccc2)on1`: the activity change, negative = toxicity was 0.869% (inactive).

Take `N#CC1(c2ccccc2)CCN(Cc2ccc(O)c3ncccc23)CC1`: the activity change, negative = toxicity was 7.2% (inactive). Still for that read-out and setting: as for `Cc1ccc(CNC(=O)c2cc(-c3ccccc3)on2)cc1`, the figure is 1.57% (inactive); as for `O=C(NCc1ccccc1)c1cc(-c2ccccc2)on1`, -7.7% (inactive); as for `OCC1CCN(Cc2ccc(O)c3ncccc23)CC1`, -25% (inactive). The same measure, in the same setting: as for `O=C(Nc1cn2ccccc2n1)c1cc(-c2ccccc2)on1`, the figure is -3.68% (inactive); as for `Cc1ccccc1CNC(=O)c1cc(-c2ccccc2)on1`, -4.19% (inactive).

As for `O=C(Nc1ncc(-c2ccccc2)o1)c1cc(-c2ccccc2)on1`, the activity change, negative = toxicity is 1.41% (inactive). For the compound `Oc1ccc(CN2CCC(Cc3ccccc3)CC2)c2cccnc12`, the activity change, negative = toxicity is -14.5% (inactive). Take `c1ccc(-c2nnc(-c3ccccn3)nc2NCC2CC2)cc1`: the activity change, negative = toxicity was 8.28% (inactive).

On to `CCCCNC(=O)c1cc(-c2ccccc2)on1`, for which the activity change, negative = toxicity is -11.5% (inactive). Turning to `Cn1c(-c2ccccc2)cnc1NC(=O)c1cc(-c2ccccc2)on1`, the activity change, negative = toxicity is -8.92% (inactive).

For the compound `Cc1ccc(CNc2nc(-c3ccccn3)nnc2-c2ccccc2)cc1`, the activity change, negative = toxicity was -15.4% (inactive).

For the compound `COc1ccc(CNc2nc(-c3ccccn3)nnc2-c2ccccc2)cc1`, the activity change, negative = toxicity is -2.05% (inactive).

Consider `O=C(c1cc(-c2ccccc2)on1)N1CCC(N2CCOCC2)CC1`, for which the activity change, negative = toxicity was -9.91% (inactive). Turning to `O=C(NCCCn1ccnc1)c1cc(-c2ccccc2)on1`, the activity change, negative = toxicity was -7.78% (inactive). Regarding `CC(C)(C)OC(=O)N1CCN(Cc2ccc(O)c3ncccc23)CC1`, the activity change, negative = toxicity is 6.17% (inactive). Consider `CC(C)(C)CCNc1nc(-c2ccccn2)nnc1-c1ccccc1`, for which the activity change, negative = toxicity was -13% (inactive) and -32.8% (inactive). As for `Cc1cccc(NC(=O)c2cc(-c3ccccc3)on2)n1`, the activity change, negative = toxicity was -0.352% (inactive). The same measure, in the same setting: as for `CC(Nc1nc(-c2ccccn2)nnc1-c1ccccc1)c1ccccc1` (centres undefined), the figure is 0.427% (inactive); as for `Cc1cccc(CNC(=O)c2cc(-c3ccccc3)on2)c1`, -1.11% (inactive). Same read-out and setting: as for `Cc1ccc(NC(=O)c2cc(-c3ccccc3)on2)cn1`, the figure is -11.1% (inactive). As to `c1ccc(-c2nnc(-c3ccccn3)nc2N2CCC(c3ccccc3)C2)cc1` (centres undefined), the activity change, negative = toxicity is -24.1% (inactive). With `O=C(NCC1CC1)c1cc(-c2ccccc2)on1`, the activity change, negative = toxicity is -6.03% (inactive).
